Laboratory results: ChEMBL document CHEMBL4049443, “Discovery of 2-[[2-Ethyl-6-[4-[2-(3-hydroxyazetidin-1-yl)-2-oxoethyl]piperazin-1-yl]-8-methylimidazo[1,2-a]pyridin-3-yl]methylamino]-4-(4-fluorophenyl)thiazole-5-carbonitrile (GLPG1690), a First-in-Class Autotaxin Inhibitor Undergoing Clinical Evaluation for the Treatment of Idiopathic Pulmonary …” (J Med Chem, 2017)
Calls of active or inactive are those of the source. No cut-off for these calls is given here.

Tests used:
[1] = Oral bioavailability in mouse at 5 mg/kg; format: ADME, organism-based; details: in vivo
[2] = Protein binding to mouse plasma; format: ADME, cell-free; details: read-out: PPB
[3] = Plasma concentration C57BL/6Rj mouse at 10 mg/kg administered as single dose via oral gavage after 24 hrs by LC-MS/MS analysis; format: ADME, organism-based
In short: (§1)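 Female C57BL/6Rj mice, 4−5 weeks old, fasted, given one oral gavage in PEG 200/MC 0.5% (25/75 v/v) at 0.3, 1 or 3 mg/mL. Intracardiac blood under isoflurane at 1, 3, 6 and 24 h into Li-heparin; n = 3 per time point. Methanol precipitation, LC−MS/MS against an eight-level calibration curve (LLOQ 4 ng/mL).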

[4] = Plasma concentration in C57BL/6Rj mouse at 3 mg/kg administered as single dose via oral gavage after 24 hrs by LC-MS/MS analysis; format: ADME, organism-based; in short: as §1
[5] = Tmax in C57BL/6Rj mouse at 10 mg/kg administered as single dose via oral gavage up to 24 hrs by LC-MS/MS analysis; format: ADME, organism-based; details: in vivo; in short: as §1
Mus musculus [6] = assay: In vivo inhibition of ATX in C57BL/6Rj mouse assessed as time for maximum reduction in LPA 18:2 at 10 mg/kg administered as single dose via oral gavage by LC-MS/MS analysis; format: functional
In short: (§2)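 Same single-gavage mouse study (female C57BL/6Rj, PEG 200/MC 0.5% vehicle, n = 3, bled predose and at 1, 3, 6, 24 h); vehicle control group. Plasma (10 μL) precipitated with methanol containing LPA 17:0 internal standard. LPA 18:2 read by LC−MS/MS as peak-area ratio to LPA 17:0. % reduction = 100 − (LPA at time t / mean vehicle LPA at time t × 100).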

[7] = Protein binding to dog plasma; format: ADME, cell-free, Canis lupus familiaris; details: read-out: PPB
[8] = Plasma clearance in rat at 1 mg/kg, iv; format: ADME, organism-based
Mus musculus [9] = assay: Dose normalized Cmax in C57BL/6Rj mouse at 30 mg/kg administered as single dose via oral gavage up to 24 hrs by LC-MS/MS analysis; format: ADME, organism-based; details: in vivo; in short: as §1
[10] = Protein binding to rat plasma; format: ADME, cell-free; details: read-out: PPB
Cytochrome P450 3A4 = Cytochrome P450 3A4 (Homo sapiens, UniProt P08684); assay: Time-dependent inhibition of human liver microsomes CYP3A4; format: ADME
Cytochrome P450 3A4, sequence (P08684 whole entry): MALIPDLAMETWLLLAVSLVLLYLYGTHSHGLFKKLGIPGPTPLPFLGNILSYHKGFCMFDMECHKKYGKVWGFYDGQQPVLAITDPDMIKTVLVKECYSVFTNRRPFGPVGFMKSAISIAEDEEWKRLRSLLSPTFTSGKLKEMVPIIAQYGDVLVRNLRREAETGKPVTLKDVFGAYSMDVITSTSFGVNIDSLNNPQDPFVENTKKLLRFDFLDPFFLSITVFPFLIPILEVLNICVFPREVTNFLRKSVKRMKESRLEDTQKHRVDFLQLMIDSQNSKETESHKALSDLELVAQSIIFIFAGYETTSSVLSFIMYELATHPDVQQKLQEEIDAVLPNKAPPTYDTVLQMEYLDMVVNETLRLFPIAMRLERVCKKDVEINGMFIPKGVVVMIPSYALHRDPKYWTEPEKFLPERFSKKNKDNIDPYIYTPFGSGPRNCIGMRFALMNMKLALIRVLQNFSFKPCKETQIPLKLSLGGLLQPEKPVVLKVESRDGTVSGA

[11] = Apparent terminal half life in C57BL/6Rj mouse at 30 mg/kg administered as single dose via oral gavage up to 24 hrs by LC-MS/MS analysis; format: ADME, organism-based; details: in vivo, read-out: betat1/2(app) (converted); in short: as §1
Autotaxin = Autotaxin (Mus musculus, UniProt Q9R1E6); assay: Inhibition of ATX in mouse plasma assessed as reduction in LPA 18:2 production after 2 hrs by LC-MS/MS analysis
Mus musculus [12] = assay: Dose normalized AUC (0 to 24 hrs) in C57BL/6Rj mouse at 10 mg/kg administered as single dose via oral gavage by LC-MS/MS analysis; format: ADME, organism-based; details: in vivo; in short: as §1
Mus musculus [13] = assay: Anti-fibrotic activity in BML-induced pulmonary fibrosis C57BL/6 mouse model assessed as reduction in […] 18:2 content in BALF at 30 mg/kg, po administered bid with 7.5 hrs interval between 2 doses for 21 days measured 2 hrs post last dose on day 21 by LC-MS/MS analysis relative to control; format: functional, organism-based
In short: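 BLM model as above (intranasal 30 μg/50 μL, 21 days oral twice-daily dosing in PEG 200/0.5% MC), satellite groups. Bronchoalveolar lavage with two 0.5 mL ice-cold saline instillations, 2 h after a 30 mg/kg dose. LPA 18:2 by LC−MS/MS; PBS n = 9, BLM-vehicle n = 6, treated n = 7; mean ± SEM, one-way ANOVA with Dunnett's test.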

[14] = Plasma clearance in mouse at 1 mg/kg, iv; format: ADME, organism-based
Mus musculus [15] = assay: In vivo inhibition of ATX in C57BL/6Rj mouse assessed as time for maximum reduction in LPA 18:2 at 30 mg/kg administered as single dose via oral gavage by LC-MS/MS analysis; format: functional; in short: as §2
Mus musculus [16] = assay: Time at which plasma concentration reach in vitro mouse plasma IC50 in C57BL/6Rj mouse at 3 mg/kg, po administered as single dose via gavage
[17] = Apparent terminal half life in C57BL/6Rj mouse at 10 mg/kg administered as single dose via oral gavage up to 24 hrs by LC-MS/MS analysis; format: ADME, organism-based; details: in vivo, read-out: betat1/2(app) (converted); in short: as §1
Mus musculus [18] = assay: Dose normalized AUC (0 to 24 hrs) in C57BL/6Rj mouse at 3 mg/kg administered as single dose via oral gavage by LC-MS/MS analysis; format: ADME, organism-based; details: in vivo; in short: as §1
Mus musculus [19] = assay: Anti-fibrotic activity in BML-induced pulmonary fibrosis C57BL/6 mouse model assessed as reduction in fibrous area with severe distortion of lung structure at 10 to 30 mg/kg, po administered bid with 7.5 hrs interval between 2 doses for 21 days relative to control; format: functional, organism-based
In short: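 Male C57Bl/6 mice, 11 weeks at delivery, anesthetized and given intranasal bleomycin 30 μg/50 μL; PBS controls. Oral dosing twice daily, 7.5 h apart, 10 mL/kg, from challenge day for 21 days: test agent in PEG 200/0.5% MC, pirfenidone in 0.5% CMC, vehicle controls; 14−24 mice per group. Lungs stained by Mallory method, scored 1–5 (Matsuse-modified Ashcroft) as mean of 10 low-power fields; group median, Mann−Whitney.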

[20] = Plasma clearance in dog at 1 mg/kg, iv; format: ADME, organism-based, Canis lupus familiaris
In short: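 Dog: from 1 mg/kg oral and intravenous doses. Clearance taken from the intravenous arm.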

Mus musculus [21] = assay: In vivo inhibition of ATX in C57BL/6Rj mouse assessed as reduction in LPA 18:2 level in plasma at 3 mg/kg administered as single dose via oral gavage by LC-MS/MS analysis; format: functional; in short: as §2

Question: Which results are given for `CCc1nc2c(C)cc(N3CCN(CC(=O)N4CC(O)C4)CC3)cn2c1N(C)c1nc(-c2ccc(F)cc2)c(C#N)s1` [ZIRITAXESTAT]?
Answer: bioavailability [1]: 29%; fraction unbound [2]: < 0.01; concentration at 24 h [3]: 4 ng/mL; concentration at 24 h [4]: 1 ng/mL; Tmax [5]: 1 h; Time (Mus musculus [6]): 3 h; fraction unbound [7]: < 0.01; clearance [8]: 11.5 mL/min/kg; Cmax/dose (Mus musculus [9]): 712 ng/mL/(mg/kg); fraction unbound [10]: < 0.01; TDI (Cytochrome P450 3A4): Not Active; half-life [11]: 3.79 h; IC50 (Autotaxin): 418 nM; AUC/dose (Mus musculus [12]): 2079 ng·h/mL/mg/kg; Activity (Mus musculus [13]): Active; clearance [14]: 3.83 mL/min/kg; Time (Mus musculus [15]): 3 h; Time (Mus musculus [16]): 6 h; half-life [17]: 2.22 h; AUC/dose (Mus musculus [18]): 1851 ng·h/mL/mg/kg; Activity (Mus musculus [19]): Active; clearance [20]: 2 mL/min/kg; inhibition in vivo at 3 mg/kg (Mus musculus [21]): 83.6%
